Screens (PubChem)
DNMT1 block: DNMT1 (human) enzyme inhibition; P26358; DNMT1 molecular beacon, Hinp1I cleavage, fluorescence; inhibition (reported as % activation of signal), % at 10 µM; 360,000 tested, 0.83% active; AID 588458; in the data active means inhibition above about 50%
Scp-1 inhibitor: inhibitors of human Scp-1 phosphatase | Q9GZU7 | inhibition, % at 20 µM | 340,000 tested, 0.88% active | Recombinant Scp1, phosphopeptide, malachite green phosphate absorbance | AID 493091;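 active means inhibition above about 50% at 20 µM, limit read from the data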
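System: truncated SCP-1 phosphatase (76-261aa); medium: Tris acetate buffer pH 5.5 with MgCl2 and Tween-20; incubation: 45 min room-temperature reaction, 5 min colour, 30 min stabiliser; compound: single 20 µM dose, 1% DMSO; reagent: Phosphorylated 17-residue peptide substrate; read-out: % inhibition at 20 µM; technique: colorimetric free-phosphate detection, absorbance 630 nm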
SUMO1-SIM PPI: alters human SUMO1 binding to SIM partners | P63165 | SUMO1 binding to a labelled peptide, TR-FRET, 1 h | inhibition, % at 20 µM | 360,000 tested, 0.33% active | AID 602429; in the data active means inhibition above about 37%
LMPTP block: LMPTP (human) inhibition | inhibition, % at 20 µM | P24666 | AID 651560 | 360,000 tested, 0.22% active | recombinant LMPTP-A, OMFP fluorogenic substrate, fluorescence intensity;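 active means compounds that cut the enzyme signal by at least half of the control window in the single-dose screen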
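material = LMPTP-A | quantity = 0.625 nM enzyme | reagent = OMFP substrate, 400 µM final | buffer or medium = Bis-Tris pH 6.0, DTT, detergent | detection = endpoint fluorescence intensity from OMFP dephosphorylation | dosing = single 20 µM dose | read-out basis = % inhibition relative to no-enzyme and uninhibited control wells | control set = no-enzyme and uninhibited controls | timing = 50 min at room temperature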
STEP inh: STEP (human) phosphatase inhibition | inhibition, % at 20 µM | P54829 | recombinant STEP, OMFP fluorogenic substrate, fluorescence | 360,000 tested, 0.25% active | AID 588621;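 active means inhibition at 20 µM, scaled per plate between control wells, above about 37%, limit read from the data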
Target sequence (P54829 whole entry, looked up): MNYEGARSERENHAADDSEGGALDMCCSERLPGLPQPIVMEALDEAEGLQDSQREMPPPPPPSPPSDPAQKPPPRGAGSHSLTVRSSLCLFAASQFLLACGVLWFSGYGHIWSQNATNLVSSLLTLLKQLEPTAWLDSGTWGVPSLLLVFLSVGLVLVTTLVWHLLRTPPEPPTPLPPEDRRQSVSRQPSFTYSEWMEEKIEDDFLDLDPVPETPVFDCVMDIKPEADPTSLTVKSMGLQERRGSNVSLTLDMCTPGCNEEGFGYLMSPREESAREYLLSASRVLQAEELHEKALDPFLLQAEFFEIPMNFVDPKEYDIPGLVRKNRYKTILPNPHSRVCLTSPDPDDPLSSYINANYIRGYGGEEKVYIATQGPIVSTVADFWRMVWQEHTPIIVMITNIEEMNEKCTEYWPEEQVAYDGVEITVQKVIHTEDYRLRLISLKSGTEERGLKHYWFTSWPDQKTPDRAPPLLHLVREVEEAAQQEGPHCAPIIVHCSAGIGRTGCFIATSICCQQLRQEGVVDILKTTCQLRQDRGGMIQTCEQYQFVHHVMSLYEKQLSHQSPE
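Material: STEP (striatal-enriched tyrosine phosphatase) enzyme, cell-free; Compound dosing: 20 µM single dose in 1% DMSO; Technique: fluorescence read at 480 nm ex / 540 nm em; Times: reaction 20 min, ambient temperature; Medium: 50 mM Bis-Tris pH 6.0 with 2.5 mM DTT and 0.005% Tween 20; Also added: OMFP at 25 µM.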
Scp1 confirm: confirmation of human Scp-1 phosphatase inhibitors; shares compounds with Scp-1 inhibitor; recombinant SCP-1 catalytic domain, phosphate release, malachite green absorbance; inhibition, % at 20 µM; 2,500 tested, 61% active
Scp-1 MG ctr: counter-screen for Scp-1 inhibitors: colorimetric interference | shares compounds with Scp-1 inhibitor | Colorimetric interference counterscreen, malachite green absorbance 630 nm | apparent inhibition (interference), % at 20 µM | 2,500 tested, under 10 active;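 further: compounds added after enzyme reaction finished so only phosphate colour detection is probed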
Scp1 DSF: Scp-1 (human) binding by thermal shift. shares compounds with Scp-1 inhibitor. Recombinant SCP1, Sypro Orange thermal shift Tm. thermal shift relative to vanadate control, % at 40 µM. 1,500 tested, 25% active. AID 540329;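 active means substances whose mean melting-temperature shift, as a percentage of the reference inhibitor's shift, reaches about 5.3%, limit read from the data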
Numbers stand for hits; 0 = inactive; - = no result shown. Sampled rows, rich in hits. Any-hit rate of the full collection: about 1.7%.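 How the source made its calls, unless noted: active means inhibition of at least 30% at 20 µM; inactive means the rest.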

SMILES | DNMT1 block | Scp-1 inhibitor | SUMO1-SIM PPI | LMPTP block | STEP inh | Scp1 confirm | Scp-1 MG ctr | others
CCOc1ccc(/C=C2\SC(=S)N(CCC(=O)Nc3ccc(C(=O)O)cc3)C2=O)cc1 | 62 | 88 | 0 | 67 | 45 | 60 | 0 | Scp1 DSF=0
COc1ccc(NC(=O)NC2(C(=O)N3CCN4CCCC4C3)CCCCC2)cc1 (centres undefined) | 0 | 0 | 0 | 0 | 0 | - | -
Cc1sc2ncn(CC(=O)NCc3ccco3)c(=O)c2c1-c1ccc(F)cc1 | 0 | 0 | 0 | 0 | 0 | - | -
Cc1ccc(C(=O)NC(=S)NNC(=O)c2ccccc2O)cc1 | 0 | 0 | 0 | 0 | 0 | - | -
Cc1cc(C(=O)COc2ccc3ccc(=O)oc3c2)c(C)n1Cc1cccs1 | 0 | 66 | 0 | 0 | 0 | 53 | 0 | Scp1 DSF=0
COc1ccc(/C=C(/NC(=O)c2ccc(C)cc2)C(=O)NCc2ccncc2)cc1 | 0 | 0 | 0 | 0 | 0 | - | -
COc1ccc(Cl)cc1NC(=O)NCCCl | 0 | 0 | 0 | 0 | 0 | - | -
CC(=O)c1ccccc1NS(=O)(=O)c1cccc2nsnc12 | 51 | 80 | 0 | 68 | 97 | 51 | 0 | Scp1 DSF=0
Cc1nn(Cc2ccccc2Cl)c(C)c1NC(=O)c1noc(C(C)C)c1[N+](=O)[O-] | 0 | 63 | 0 | 0 | 0 | 0 | 0
O=C(NC1CCCCC1)c1ccc(-c2cn[nH]c2)c2ccoc12 | 0 | - | 0 | 0 | 0 | - | -
CC(=O)Nc1cccc(-c2csc(C(O)c3ccc(F)c(F)c3)n2)c1 (centres undefined) | 0 | - | 0 | 0 | 0 | - | -
Cc1noc(C)c1NC(=O)N(C)C[C@H]1Oc2c(cccc2N(C)C)C(=O)N([C@H](C)CO)C[C@@H]1C | 0 | 73.6 | 0 | 0 | 0 | 0 | 0
CCn1c(/C=C/c2cc[n+](C)cc2)nc2ccccc21 | 0 | 101.8 | 0 | 0 | 0 | 0 | 0
O=C(N/N=C/c1ccco1)c1cccc(NC(=O)c2ccccc2Cl)c1 | 0 | 0 | 0 | 0 | 0 | - | -
c1ccc2c(c1)nc1n2CCN1CCN1CCCC1 | 0 | 0 | 0 | 0 | 0 | - | -
OCCNC1=NCCN1 | 0 | 0 | 0 | 0 | 0 | - | -
CSc1ccccc1NC(=O)COC(=O)c1ccc(-n2nc(C)cc2C)cc1 | 0 | 0 | 0 | 0 | 0 | - | -
Cc1cccc2cc(/C=N/NC(=O)c3ccncc3)c(Cl)nc12 | 0 | 0 | 0 | 0 | 0 | - | -
O=C(NCc1ccc2c(c1)OCO2)c1cc(-n2cnnc2)ccc1Cl | 0 | 85 | 0 | 0 | 0 | 0 | 0
CC(=O)c1cccc(N(CC(=O)NC2CCCCC2)C(=O)Cn2nnc(-c3ccccc3)n2)c1 | 0 | 0 | 0 | 0 | 0 | - | -
CCOC(=O)N1CCN(C(=O)CSc2nc3ccccc3c(=O)n2-c2ccccc2)CC1 | 0 | 0 | 0 | 0 | 0 | - | -
COc1ccc(C2Nc3ccccc3NC3=C2C(=O)CC(C)(C)C3)cc1O (centres undefined) | 0 | 56 | 0 | 0 | 0 | 0 | 0
Cc1ccc(C)c(N2CCN(C(=O)CCCn3ncn4c(cc5occc54)c3=O)CC2)c1 | 0 | 0 | 0 | 0 | 0 | - | -
Cc1ccc(-n2[nH]c(C)c(/C=N/Nc3ccc([N+](=O)[O-])cc3[N+](=O)[O-])c2=O)cc1C | 0 | 95.5 | 0 | 0 | 70.3 | 67.5 | 0 | Scp1 DSF=10.7
CNC(=S)N/N=C/c1ccc(-c2ccc(C(=O)O)cc2)o1 | 0 | 52 | 0 | 0 | 0 | - | -
O=C(N/N=C/c1ccc([N+](=O)[O-])cc1)c1cccs1 | 0 | 60 | 0 | 0 | 0 | 53 | 0 | Scp1 DSF=0
CC(NC(=O)c1ccc(S(=O)(=O)NCc2ccco2)cc1)c1ccc(F)cc1 (centres undefined) | 0 | 0 | 0 | 0 | 0 | - | -
COc1ccc(C(=O)Nc2cnc3sc(C)nn3c2=O)cc1 | 0 | 51 | 0 | 0 | 0 | 0 | 0
CCN1/C(=C\C(C)=O)Sc2ccc(OC)cc21 | 0 | 96 | 0 | 0 | 0 | 0 | 0
